From ChEMBL document CHEMBL1155007, “Synthesis and monoamine transporter binding properties of 2beta-[3'-(substituted benzyl)isoxazol-5-yl]- and 2beta-[3'-methyl-4'-(substituted phenyl)isoxazol-5-yl]-3beta-(substituted phenyl)tropanes” (Bioorg Med Chem, 2008)

Assays:
[1] = target: Sodium-dependent dopamine transporter (Homo sapiens, UniProt Q01959); assay: Displacement of [3H]WIN-35428 from DAT
Method in brief: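 Competitive radioligand binding at the dopamine transporter, with 0.5 nM [3H]WIN35,428 as the final radioligand concentration. Compounds were tested as HCl salts. Values are means ± standard error of three or four experiments, each run in duplicate.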

[2] = target: Sodium-dependent serotonin transporter (Homo sapiens, UniProt P31645); assay: Displacement of [3H]paroxetine from 5HTT
Chain of Sodium-dependent serotonin transporter (P31645 whole entry): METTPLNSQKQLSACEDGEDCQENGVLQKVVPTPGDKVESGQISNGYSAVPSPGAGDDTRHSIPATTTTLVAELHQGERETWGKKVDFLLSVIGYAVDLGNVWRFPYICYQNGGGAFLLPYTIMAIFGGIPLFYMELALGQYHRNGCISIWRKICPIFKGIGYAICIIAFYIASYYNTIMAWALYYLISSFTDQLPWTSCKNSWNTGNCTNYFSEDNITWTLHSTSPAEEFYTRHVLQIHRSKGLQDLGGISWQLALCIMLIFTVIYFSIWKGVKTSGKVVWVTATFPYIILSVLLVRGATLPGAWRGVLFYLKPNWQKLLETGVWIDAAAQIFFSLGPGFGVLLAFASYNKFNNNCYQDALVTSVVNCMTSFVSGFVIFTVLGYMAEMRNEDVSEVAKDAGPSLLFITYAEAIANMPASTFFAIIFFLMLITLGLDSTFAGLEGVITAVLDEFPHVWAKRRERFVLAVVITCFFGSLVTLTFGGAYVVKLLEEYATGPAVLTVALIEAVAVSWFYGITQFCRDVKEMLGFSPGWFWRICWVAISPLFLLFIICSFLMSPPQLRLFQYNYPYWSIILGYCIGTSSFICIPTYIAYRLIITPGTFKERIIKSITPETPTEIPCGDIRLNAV
Method in brief: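 Competitive radioligand binding at the serotonin transporter, with 0.2 nM [3H]paroxetine as the final radioligand concentration. Compounds were tested as HCl salts. Values are means ± standard error of three or four experiments, each run in duplicate.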

[3] = target: Sodium-dependent noradrenaline transporter (Homo sapiens, UniProt P23975); assay: Displacement of [3H]nisoxetine from NET
Chain of Sodium-dependent noradrenaline transporter (P23975 whole entry): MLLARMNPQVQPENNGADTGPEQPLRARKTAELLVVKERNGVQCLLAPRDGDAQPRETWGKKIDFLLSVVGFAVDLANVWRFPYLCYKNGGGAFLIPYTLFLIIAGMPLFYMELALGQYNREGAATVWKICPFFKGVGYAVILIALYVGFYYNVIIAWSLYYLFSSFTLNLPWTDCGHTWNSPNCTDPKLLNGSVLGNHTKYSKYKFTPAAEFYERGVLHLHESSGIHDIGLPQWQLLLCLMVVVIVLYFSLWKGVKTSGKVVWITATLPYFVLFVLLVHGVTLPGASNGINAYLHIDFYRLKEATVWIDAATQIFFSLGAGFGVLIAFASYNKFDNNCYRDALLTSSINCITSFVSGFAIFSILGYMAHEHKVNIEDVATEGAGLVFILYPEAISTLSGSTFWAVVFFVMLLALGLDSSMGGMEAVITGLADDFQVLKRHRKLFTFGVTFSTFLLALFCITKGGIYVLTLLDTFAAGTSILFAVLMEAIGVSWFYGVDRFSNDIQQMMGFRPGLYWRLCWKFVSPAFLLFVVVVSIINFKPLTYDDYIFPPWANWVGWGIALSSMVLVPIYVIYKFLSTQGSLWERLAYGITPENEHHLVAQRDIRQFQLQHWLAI

Chain of Sodium-dependent dopamine transporter (Q01959 whole entry): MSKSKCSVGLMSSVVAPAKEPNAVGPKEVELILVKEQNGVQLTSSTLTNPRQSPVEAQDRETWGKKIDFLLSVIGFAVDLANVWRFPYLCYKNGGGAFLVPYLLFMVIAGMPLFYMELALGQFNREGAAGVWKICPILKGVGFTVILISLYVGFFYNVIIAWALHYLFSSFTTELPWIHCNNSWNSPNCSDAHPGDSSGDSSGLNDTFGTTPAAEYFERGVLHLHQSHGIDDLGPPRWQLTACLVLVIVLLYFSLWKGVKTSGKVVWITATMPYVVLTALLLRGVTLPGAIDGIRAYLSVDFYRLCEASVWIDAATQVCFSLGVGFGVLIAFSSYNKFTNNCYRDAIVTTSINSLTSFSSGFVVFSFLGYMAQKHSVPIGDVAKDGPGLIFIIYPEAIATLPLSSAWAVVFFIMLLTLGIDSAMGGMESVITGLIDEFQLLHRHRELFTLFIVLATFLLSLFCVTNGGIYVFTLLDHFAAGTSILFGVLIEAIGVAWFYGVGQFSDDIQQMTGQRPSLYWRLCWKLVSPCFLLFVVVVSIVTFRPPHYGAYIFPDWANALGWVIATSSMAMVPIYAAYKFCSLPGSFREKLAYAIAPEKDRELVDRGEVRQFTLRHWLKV

| SMILES | IC50 [1] [nM] | Ki [2] [nM] | Ki [3] [nM] |
| --- | --- | --- | --- |
| COc1ccc(-c2cc([C@@H]3C4CCC(C[C@@H]3c3ccc(Cl)cc3)N4C)on2)cc1 (some centres not stated) | 1.57 | 535 | 454 |
| COc1ccc(-c2cc([C@@H]3C4CCC(C[C@@H]3c3ccc(C)cc3)N4C)on2)cc1 (some centres not stated) | 3.93 | 366 | 455 |
| Cc1ccc([C@H]2CC3CCC([C@H]2c2onc(C)c2-c2ccc(Cl)cc2)N3C)cc1 (some centres not stated) | 65.7 | 864 | 519 |
| COc1ccc(-c2c(C)noc2[C@@H]2C3CCC(C[C@@H]2c2ccc(Cl)cc2)N3C)cc1 (some centres not stated) | 81.6 | 1800 | > 2000 |
| Cc1ccc(-c2cc([C@@H]3C4CCC(C[C@@H]3c3ccc(Cl)cc3)N4C)on2)cc1 (some centres not stated) | 4.09 | 522 | 1030 |
| Cc1ccc([C@H]2CC3CCC([C@H]2c2cc(-c4ccc(F)cc4)no2)N3C)cc1 (some centres not stated) | 6.45 | > 2000 | 552 |
| Cc1ccc([C@H]2CC3CCC([C@H]2c2cc(-c4ccc(Cl)cc4)no2)N3C)cc1 (some centres not stated) | 8.74 | > 2000 | > 2000 |
| Cc1ccc([C@H]2CC3CCC([C@H]2c2onc(C)c2-c2ccc(F)cc2)N3C)cc1 (some centres not stated) | 76 | > 2000 | 349 |
| Cc1noc([C@@H]2C3CCC(C[C@@H]2c2ccc(Cl)cc2)N3C)c1-c1ccc(Cl)cc1 (some centres not stated) | 68.7 | 387 | 788 |
| Cc1ccc([C@H]2CC3CCC([C@H]2c2cc(Cc4ccc(F)cc4)no2)N3C)cc1 (some centres not stated) | 5.9 | 113 | 454 |
| Cc1ccc([C@H]2CC3CCC([C@H]2c2cc(Cc4ccc(Cl)cc4)no2)N3C)cc1 (some centres not stated) | 22.2 | 85 | 840 |
| Cc1ccc(Cc2cc([C@@H]3C4CCC(C[C@@H]3c3ccc(C)cc3)N4C)on2)cc1 (some centres not stated) | 6.9 | 89.7 | 770 |
| COc1ccc(Cc2cc([C@@H]3C4CCC(C[C@@H]3c3ccc(Cl)cc3)N4C)on2)cc1 (some centres not stated) | 6.1 | 14.4 | 347 |
| COc1ccc(Cc2cc([C@@H]3C4CCC(C[C@@H]3c3ccc(C)cc3)N4C)on2)cc1 (some centres not stated) | 9.6 | 41.1 | 357 |
| COc1ccc(-c2c(C)noc2[C@@H]2C3CCC(C[C@@H]2c2ccc(C)cc2)N3C)cc1 (some centres not stated) | 119 | > 2000 | 1300 |
| CN1C2CCC1[C@@H](c1cc(Cc3ccc(F)cc3)no1)[C@@H](c1ccc(Cl)cc1)C2 (some centres not stated) | 8.6 | 72 | 435 |
| Cc1ccc(-c2c(C)noc2[C@@H]2C3CCC(C[C@@H]2c2ccc(C)cc2)N3C)cc1 (some centres not stated) | 173 | 1000 | > 2000 |
| CN1C2CCC1[C@@H](c1cc(-c3ccc(F)cc3)no1)[C@@H](c1ccc(Cl)cc1)C2 (some centres not stated) | 1.86 | 660 | 553 |
| Cc1noc([C@@H]2C3CCC(C[C@@H]2c2ccc(Cl)cc2)N3C)c1-c1ccc(F)cc1 (some centres not stated) | 111 | 908 | 466 |
| Cc1ccc(-c2cc([C@@H]3C4CCC(C[C@@H]3c3ccc(C)cc3)N4C)on2)cc1 (some centres not stated) | 13 | > 2000 | > 2000 |
| CN1C2CCC1[C@@H](c1cc(-c3ccc(Cl)cc3)no1)[C@@H](c1ccc(Cl)cc1)C2 (some centres not stated) | 6.42 | > 2000 | > 2000 |
| Cc1ccc(-c2c(C)noc2[C@@H]2C3CCC(C[C@@H]2c2ccc(Cl)cc2)N3C)cc1 (some centres not stated) | 135 | 297 | > 2000 |
| Cc1ccc(Cc2cc([C@@H]3C4CCC(C[C@@H]3c3ccc(Cl)cc3)N4C)on2)cc1 (some centres not stated) | 22.1 | 42.9 | 1100 |
| CN1C2CCC1[C@@H](c1cc(Cc3ccc(Cl)cc3)no1)[C@@H](c1ccc(Cl)cc1)C2 (some centres not stated) | 17.5 | 79 | 677 |
